# Screening data: PubChem BioAssay, several laboratories
# CXCR6 inh: CXCR6 receptor inhibitors, primary screen, cell-based, beta-arrestin, luminescence, CHO-K1 PathHunter, 1536-well; C-X-C chemokine receptor type 6 (Homo sapiens), O00574; inhibition, % at 20 µM; 360,000 tested, 0.36% active; AID 602244, 2012; in the data active = inhibition above about 34%, passing the limit was not always enough;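 also: antagonist mode with CXCL16 agonist at 10 nM final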
# CCR6 antagonist: CCR6 receptor antagonists, primary screen, cell-based, CHO-K1, luminescence, beta-arrestin, uHTS; 340,000 tested, 0.49% active; CHO-K1 CCR6 PathHunter beta-arrestin, CCL20-stimulated; inhibition, % at 20 µM;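 active = compounds whose inhibition of the agonist-driven luminescence signal at 20 µM reaches about 50%, limit read from the data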;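 also: cells stimulated with CCL20 at 14 nM final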
# PfGluPho inh: PfG6PD enzyme inhibitors, primary screen, biochemical, fluorescence intensity, uHTS; PfGluPho enzyme, NADPH resazurin-diaphorase fluorescence; inhibition, % at 20 µM; 350,000 tested, 0.78% active; AID 504690, 2011;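 active = inhibition reaching at least a set limit at 20 µM in the primary screen, cut at about 59% in these data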
# Beta2AR agonist: beta2AR agonists driving receptor internalization, primary screen, cell-based, FAP fluorogen, flow cytometry. Beta-2 adrenergic receptor (Homo sapiens), P07550. Am2.2-beta2AR cells. response, % (concentration not given with the values). 340,000 tested, 0.43% active. AID 504454, 2011;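 active = response above a set limit, near 3 SD of response in nonfluorescent compounds, cut at about 42% in these data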
# APJ ag: agonists of human apelin receptor APJ, primary screen, CHO-K1 cells, PathHunter beta-arrestin, luminescence. 0% DMSO wells, 100% apelin. activation, % at 20 µM. 330,000 tested, 0.11% active;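 active = activation more than six SD over the plate average, tested at 20 µM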
# Target sequence (P35414 whole entry, looked up): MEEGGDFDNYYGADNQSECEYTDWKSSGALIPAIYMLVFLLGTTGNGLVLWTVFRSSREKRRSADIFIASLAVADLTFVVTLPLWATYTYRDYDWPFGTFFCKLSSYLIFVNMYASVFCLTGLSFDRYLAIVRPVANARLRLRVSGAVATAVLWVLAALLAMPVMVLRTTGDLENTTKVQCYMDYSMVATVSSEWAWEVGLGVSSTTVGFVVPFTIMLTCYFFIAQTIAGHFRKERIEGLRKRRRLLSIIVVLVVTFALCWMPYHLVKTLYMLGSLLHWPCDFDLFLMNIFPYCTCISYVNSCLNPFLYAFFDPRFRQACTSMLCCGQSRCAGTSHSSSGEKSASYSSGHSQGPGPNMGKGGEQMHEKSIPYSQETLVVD
#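 Material: CHO-K1 APJ beta-arrestin complementation cell line; Input: cell density 1000 per well; Incubation: compound stimulation 90 min at 25 °C, detection 60 min; Signal: luminescence from split beta-galactosidase complementation, Galacton Star/Emerald II substrate; Controls: DMSO-only wells as negative, 10 nM Apelin-13 as positive control.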
# APJ antag: antagonists of human apelin receptor APJ, primary screen, CHO-K1 cells, beta-arrestin complementation, luminescence; P35414; inhibition, % at 20 µM; 330,000 tested, 0.32% active;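 active = inhibition above about 40% at 20 µM, limit read from the data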;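 also: cells challenged with 10 nM apelin-13 agonist together with compound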
# PfGluPho conf: PfG6PD inhibitors, hit retest, confirmation, biochemical, fluorescence intensity, single concentration. shares compounds with PfGluPho inh. recombinant PfGluPho, NADPH-diaphorase-resazurin fluorescence. inhibition, % at 20 µM. 2,400 tested, 34% active;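 active = inhibition of at least 50% at 20 µM in any single replicate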
# Diaphorase 10uM: diaphorase inhibitors and chemical oxidizers, confirmation, counter-screen for P. falciparum G6PD inhibitor project, biochemical, fluorescence intensity, 10 µM NADPH; diaphorase-coupled resazurin reduction, NADPH 10 uM; shares compounds with PfGluPho inh; 820 tested, 39% active; AID 504862, 2011; inhibition, % at 20 µM;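 active = average inhibition reaching 50% or more with the compound at 20 µM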;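 also: resorufin red fluorescence formed as diaphorase reduces resazurin using NADPH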
# Diaphorase 30uM: diaphorase inhibitors and chemical oxidizers, confirmation, counter-screen for P. falciparum G6PD inhibitor project, biochemical, fluorescence intensity, 30 µM NADPH | shares compounds with PfGluPho inh | Diaphorase/resazurin coupled assay, resorufin fluorescence | inhibition, % at 20 µM | 820 tested, 29% active;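 active = inhibition averaging 50% or more, tested at 20 µM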
# A number is an active result; n = inactive; x = no result given. Rows were chosen to be rich in hits. Some 1.7% of all compounds tested hit in one or more screens of this group.
SMILES,CXCR6 inh,CCR6 antagonist,PfGluPho inh,Beta2AR agonist,APJ ag,APJ antag,PfGluPho conf,others
CC(=O)c1ccc(NC(=O)CCc2nnc3ccc(N4CCCC4)nn23)cc1,n,n,n,n,n,n,x,
CCOC(=O)c1[nH]cc(-c2ccccc2)c1N1CCOCC1,n,n,72.7,n,n,n,n,
C/C(=N\NC(=O)c1cc(C)nc2ccc(C)cc12)c1ccncc1,n,n,n,n,n,n,x,
O=C(CSc1ccccc1)Nc1nnc(COc2ccc(Cl)cc2)s1,n,n,78,n,n,n,n,
O=C(CCC(=O)Nc1ccc(F)cc1)N/N=C/c1cccc(Br)c1,n,n,113,n,n,n,75,Diaphorase 10uM=66;Diaphorase 30uM=59
c1ccc(CNc2nc3ccccc3[nH]2)cc1,n,n,n,n,n,n,x,
COc1ccccc1NS(=O)(=O)c1cc(NC(=O)c2cccs2)ccc1N1CCCC1,n,n,79,n,n,n,n,
Cc1ccc(COn2c(-c3ccc(Cl)cc3)nc3ccc([N+](=O)[O-])cc32)cc1,n,n,n,n,n,n,x,
CCOc1ccc(Br)cc1S(=O)(=O)Nc1cccc(S(=O)(=O)N2CCOCC2)c1,n,n,n,n,x,x,x,
CC1CN(C(=O)COC(=O)CSc2ccc([N+](=O)[O-])cc2)CC(C)O1 (stereo unspecified),n,n,60,n,n,n,n,
CC1=C(C)C(=O)C(CCCCC#CCCCC#CCO)=C(C)C1=O,n,n,89,n,n,n,n,
O=C1CCCC(O)=C1C(C#Cc1ccccc1)C1=C(O)CCCC1=O,n,n,63.9,n,n,n,n,
O=C(NCCc1ccccc1)c1nccc2ccccc12,n,n,n,n,n,n,x,
Cc1onc(-c2ccccc2)c1C(=O)N1CCCC(C)(C(=O)NS(=O)(=O)C2CC2)C1 (stereo unspecified),n,x,x,x,x,x,x,
Cc1ccc(OCc2cc(C(=O)N(C)Cc3cnn(C)c3)no2)cc1C,n,x,n,x,x,x,x,
Cc1nn(CCC(=O)NNC(=S)Nc2ccc(F)cc2)c(C)c1[N+](=O)[O-],n,n,n,n,n,n,x,
CCOc1ccc(C(=O)/C=C/c2cn(CN3CCN(C)CC3)c3ccccc23)cc1,n,n,62,n,n,n,n,
CCOC(=O)c1sc(N)c(C(=O)Nc2ccccc2OC)c1C,n,n,66,n,n,n,n,
NC(=O)CN1C(=O)/C(=c2\sc3nc(=O)c(Cc4ccccc4)nn3c2=O)c2ccccc21,n,n,63,n,n,n,n,
CCOC(=O)C1=C(C)N(CCCC(=O)O)C(=O)NC1c1ccc(C(F)(F)F)cc1 (stereo unspecified),x,x,x,x,n,n,x,
CC(C)NC(=O)C1(C)CCN1C(=O)C1(c2ccccc2)CCCC1 (stereo unspecified),n,x,x,x,x,x,x,
O=C1CCCN1CCCNc1ncccc1[N+](=O)[O-],n,n,n,n,n,n,x,
Cc1ccc(CNS(=O)(=O)c2cn(C)c(=O)n(C)c2=O)cc1,n,n,n,n,n,n,x,
Cc1ccc(S(=O)(=O)/N=C2\C=C(Nc3cccc(C(=O)O)c3)C(=O)c3ccccc32)c(C)c1,n,x,70,n,n,n,n,
S=C(NCc1ccccc1)NNc1nc2ccccc2[nH]1,n,n,77,n,n,n,n,
SMILES,CXCR6 inh,CCR6 antagonist,PfGluPho inh,Beta2AR agonist,APJ ag,APJ antag,PfGluPho conf,others
CCc1nc(Nc2cccc(O)c2)c2oc3ccccc3c2n1,n,n,73,n,n,n,n,
CC1(C)Cc2c(sc(NC(=O)c3ccccc3)c2C(=O)O)CO1,n,n,88,n,n,n,n,
CCN(CC)S(=O)(=O)c1ccc(N2CCCCC2)c(NC(=O)/C(C#N)=C/c2ccc(OC)cc2)c1,n,n,n,n,n,n,x,
Fc1ccc(COc2ccccc2C(=S)N2CCCC2)cc1,n,n,69.7,n,n,n,n,
O=c1ccsn1Cc1ccccc1,n,n,94,n,n,n,75,Diaphorase 10uM=n;Diaphorase 30uM=n
CCOC(=O)C(C)On1c(-c2ccc(Cl)cc2)nc2ccc([N+](=O)[O-])cc21 (stereo unspecified),n,n,76,n,n,n,n,
Cc1c(NC(=O)CSc2nnc(-c3ccccc3F)o2)c(=O)n(-c2ccccc2)n1C,n,x,n,x,x,x,x,
Cc1cc(O)c(C(C)C)cc1N=Cc1ccccc1[N+](=O)[O-],n,n,101,n,x,x,65,Diaphorase 10uM=n;Diaphorase 30uM=n
CN(C)CCNC(=O)c1cccc2ccc(-c3ccc(-c4ccccc4)cc3)nc12,n,n,95,n,x,x,n,
COC1CC(C)C(OC)c2cc(O)cc(c2O)NC(=O)C(C)=CC=CC(C)C(OC(N)=O)C(C)=CC(C)C1OC (stereo unspecified),n,n,105,n,x,x,106,Diaphorase 10uM=82;Diaphorase 30uM=82
CC(C)N1C(=O)S/C(=C/c2ccc3c(c2)n(C)c(=O)n3C)C1=O,n,n,n,n,n,n,x,
Cc1cccc(-c2cc3c(nn2)-c2ccccc2C3=O)c1,n,n,n,n,n,n,x,
CCCCN(CCCC)C(=O)c1cc(Cl)ccc1[N+](=O)[O-],n,n,n,n,n,n,x,
Fc1ccc(-c2onc3ccc(C4OCCO4)cc23)cc1,n,n,n,n,n,n,x,
CCc1ccc(C2CC(=O)N3CN(c4ccccc4)CSC3=C2C#N)cc1 (stereo unspecified),n,n,77.7,n,n,n,n,
CC(C)NC(=O)N(C)C[C@H]1Oc2ccc(NS(=O)(=O)c3cn(C)cn3)cc2C(=O)N([C@H](C)CO)C[C@@H]1C,n,n,n,n,n,n,x,
COC(=O)CCN(c1ccccc1)S(=O)(=O)c1cc(-c2cc(C)no2)ccc1C,n,n,n,n,n,n,x,
